Data reported in ChEMBL document CHEMBL5316351, “Development of a Covalent Inhibitor of c-Jun N-Terminal Protein Kinase (JNK) 2/3 with Selectivity over JNK1” (J Med Chem, 2023).
pIC50: −log10 of the molar value. Each block holds one compound with its values, some of them ahead of it. Calls of active or inactive are those of the source. No cut-off for these calls is given here.

Tests used:
[1] = biological target: T1, Mitogen-activated protein kinase 8 (Homo sapiens, UniProt P45983); assay: Inhibition of His-tagged human recombinant JNK1 expressed in insect cells incubated for 1 hr in presence of ATP by Z'-Lyte assay; design: species or system Insect cell
[2] = biological target: Epithelial discoidin domain-containing receptor 1 (Homo sapiens) (UniProt Q08345); assay: Inhibition of DDR1 (unknown origin)
[3] = biological target: T2, Mitogen-activated protein kinase 9 (Homo sapiens, UniProt P45984); assay: Inhibition of His-tagged human recombinant JNK2 expressed in baculovirus expression system incubated for 1 hr in presence of ATP by Z'-Lyte assay
[4] = biological target: Aurora kinase B (Homo sapiens) (UniProt Q96GD4); assay: Inhibition of Aurora B kinase (unknown origin)
[5] = biological target: CDK7/Cyclin H/MNAT1 (Homo sapiens) (UniProt P51946+P50613+P51948); assay: Inhibition of CDK7/Cyclin H/MAT1 (unknown origin); assay type: protein-complex assay
[6] = biological target: Epidermal growth factor receptor (Homo sapiens) (UniProt P00533); assay: Inhibition of EGFR (unknown origin)
[7] = biological target: T3, Aurora kinase A (Homo sapiens) (UniProt O14965); assay: Inhibition of Aurora A kinase (unknown origin)
T3 sequence (whole entry): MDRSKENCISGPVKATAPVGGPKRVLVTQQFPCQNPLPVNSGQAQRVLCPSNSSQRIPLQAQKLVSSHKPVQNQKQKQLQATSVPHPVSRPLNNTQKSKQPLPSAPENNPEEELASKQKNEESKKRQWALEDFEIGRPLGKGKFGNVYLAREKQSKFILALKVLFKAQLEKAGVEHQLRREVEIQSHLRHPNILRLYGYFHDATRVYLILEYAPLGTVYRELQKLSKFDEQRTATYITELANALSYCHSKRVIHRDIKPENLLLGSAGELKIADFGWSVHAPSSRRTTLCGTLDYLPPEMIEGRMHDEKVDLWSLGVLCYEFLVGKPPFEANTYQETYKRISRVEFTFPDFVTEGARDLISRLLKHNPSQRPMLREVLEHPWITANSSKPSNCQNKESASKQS

[8] = species on record: Homo sapiens; assay: Inhibition of CK1 (unknown origin)
[9] = biological target: T4, Mitogen-activated protein kinase 14 (Homo sapiens, UniProt Q16539); assay: Inhibition of Nano-Luc fused p38alpha (unknown origin) expressed in HEK293T cells pretreated for 3 hrs followed by K5-tarcer addition and measured after 1 hr by NanoBRET assay; assay type: cell-based; settings: time 4.0 hrs
[10] = biological target: T2, Mitogen-activated protein kinase 9; assay: Inhibition of JNK2 in human MM1.S cells at 1 uM by KiNativ Profiling analysis; assay type: cell-based
Procedure, shortened: (§1)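 MM.1S cells treated with 1 μM compound, collected, PBS-washed, frozen; KiNativ lysate profiling with ATP/ADP-biotin probe labelling conserved catalytic lysine.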
Target sequence in this assay (P45984 whole entry, looked up): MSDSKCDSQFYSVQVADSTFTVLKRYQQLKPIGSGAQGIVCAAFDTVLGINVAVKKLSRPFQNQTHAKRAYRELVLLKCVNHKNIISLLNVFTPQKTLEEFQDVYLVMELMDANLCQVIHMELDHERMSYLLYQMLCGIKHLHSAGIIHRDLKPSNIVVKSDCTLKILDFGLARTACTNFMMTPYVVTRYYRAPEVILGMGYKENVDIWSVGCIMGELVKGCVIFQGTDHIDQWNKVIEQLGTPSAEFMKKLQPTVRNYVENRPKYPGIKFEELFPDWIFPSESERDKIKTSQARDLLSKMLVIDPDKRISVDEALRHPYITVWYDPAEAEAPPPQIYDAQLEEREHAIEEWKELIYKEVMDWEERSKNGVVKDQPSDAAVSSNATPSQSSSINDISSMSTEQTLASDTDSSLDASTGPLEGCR

[11] = Antiproliferative activity against JNK knock-out human HAP1 cells transfected with sgJNK#2 assessed as inhibition of cell growth incubated for 3 days by CellTiter-Glo luminescent assay; assay type: functional, cell-based; settings: HAP1, 72 h
[12] = GSH reactivity in potassium phosphate buffer at pH 7.4 assessed as half life at 1 uM by LC-MS/MS analysis; assay type: ADME; settings: pH 7.4, 1 µM
[13] = Half life in human liver microsomes at 1 uM by LC-MS/MS analysis; assay type: ADME, Microsome
[14] = system: MM1.S; assay: Antiproliferative activity against human MM1.S cells assessed as inhibition of cell growth rate pretreated for 1 hr with JNK2 inhibitor, CC930 followed by incubation with drug and measured after 72 hrs by CellTiter-Glo luminescent assay; assay type: functional, cell-based
Procedure, shortened: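 MM.1S cells seeded 4000 cells/well, pretreated with 10 μM CC930, then exposed to inhibitor for 72 h; CellTiter-Glo luminescence, GR values from GR calculator; three biological replicates.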

[15] = biological target: T4, Mitogen-activated protein kinase 14; assay: Inhibition of GST-tagged human recombinant p38alpha expressed in Escherichia coli by Z'-LYTE assay
[16] = Antiproliferative activity against human HAP1 cells assessed as inhibition of cell growth incubated for 3 days by CellTiter-Glo luminescent assay; assay type: functional, cell-based; settings: HAP1, 72 h
[17] = Antiproliferative activity against wild type human ANBL-6 cells assessed as inhibition of cell growth incubated for 72 hrs by CellTiter-Glo luminescent assay; assay type: functional, cell-based; settings: ANBL-6, 72 h
[18] = Antiproliferative activity against Bortezomib-resistant human ANBL-6 cells assessed as inhibition of cell growth incubated for 72 hrs by CellTiter-Glo luminescent assay; assay type: functional, cell-based; settings: ANBL-6, 72 h
[19] = biological target: Mitogen-activated protein kinase 10 (Homo sapiens) (UniProt P53779); assay: Inhibition of JNK3 in human MM1.S cells at 1 uM by KiNativ Profiling analysis; assay type: cell-based; procedure, shortened: as §1
[20] = system: MM1.S; assay: Induction of apoptosis in human MM1.S cells assessed as increase in PARP cleavage at 0.5 to 2.5 uM incubated for 24 hrs by immunoblot analysis; assay type: functional, cell-based; settings: dose 0.5-2.5 µM
[21] = system: MM1.S; assay: Induction of apoptosis in human MM1.S cells at 250 nM by AnnexinV/PI staining based flow cytometry; assay type: functional, cell-based
[22] = biological target: T5, 1-phosphatidylinositol 3-phosphate 5-kinase (Homo sapiens, UniProt Q9Y2I7); assay: Inhibition of PIKFYVE in human SUM159 cells at 1 uM by KiNativ Profiling analysis; assay type: cell-based; settings: SUM159PT
Procedure, shortened: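 SUM159 cells treated with 1 μM compound, collected, PBS-washed and frozen; lysates probed with ATP/ADP-biotin acyl probe labelling catalytic lysine (KiNativ); protection from labelling measured.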

[23] = biological target: T1, Mitogen-activated protein kinase 8; assay: Inhibition of JNK1 in human MM1.S cells at 1 uM by KiNativ Profiling analysis; assay type: cell-based; procedure, shortened: as §1
[24] = system: MM1.S; assay type: functional, cell-based; settings: Homo sapiens, time 72.0 hrs
[25] = system: MM1.S; assay: Antiproliferative activity against human MM1.S cells overexpressing wild type JNK2 assessed as inhibition of cell growth rate measured after 72 hrs by CellTiter-Glo luminescent assay; assay type: functional, cell-based
[26] = system: MM1.S; assay: Induction of apoptosis in human MM1.S cells assessed as increase in caspase-3 cleavage at 0.5 to 2.5 uM incubated for 24 hrs by immunoblot analysis; assay type: functional, cell-based; settings: dose 0.5-2.5 µM
[27] = Half life in mouse liver microsomes at 1 uM by LC-MS/MS analysis; assay type: ADME, Microsome
[28] = biological target: Mitogen-activated protein kinase 10 (Homo sapiens) (UniProt P53779); assay: Inhibition of GST-tagged human recombinant JNK3 expressed in insect cells incubated for 1 hr in presence of ATP by Z'-lyte assay relative to control; settings: Insect cell
[29] = biological target: T2, Mitogen-activated protein kinase 9; assay: Covalent binding affinity to JNK2 in human MM1.S cells at 500 nM incubated for 6 hrs by biotin-JNK-IN-7 probe based pull-down competition based analysis; assay type: cell-based
Procedure, shortened: (§2)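 MM.1S cells exposed to compound or DMSO 6 h; lysed in HEPES pH 7.4/NP-40 buffer; lysates incubated with 1 μM biotin-JNK-IN-7 overnight at 4 °C then 2 h room temperature; streptavidin pull-down 2–3 h at 4 °C; bound JNK1/JNK2 detected by western blot.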
Target sequence in this assay (P45984 whole entry, looked up): as above

[30] = biological target: T1, Mitogen-activated protein kinase 8; assay: Covalent binding affinity to JNK1 in human MM1.S cells at 2 uM incubated for 6 hrs by biotin-JNK-IN-7 probe based pull-down competition based analysis; assay type: cell-based; procedure, shortened: as §2
[31] = system: MM1.S; assay: Antiproliferative activity against human MM1.S cells assessed as inhibition of cell growth rate measured after 72 hrs by CellTiter-Glo luminescent assay; assay type: functional
[32] = biological target: T2, Mitogen-activated protein kinase 9; assay: Inhibition of His-tagged human recombinant JNK2 expressed in baculovirus expression system incubated for 1 hr in presence of ATP by Z'-Lyte assay relative to control
Target sequence in this assay (P45984 whole entry, looked up): as above

[33] = Antiproliferative activity against human HAP1 cells transfected with sgGFP assessed as inhibition of cell growth incubated for 3 days by CellTiter-Glo luminescent assay; assay type: functional, cell-based; settings: HAP1, 72 h
[34] = biological target: T5, 1-phosphatidylinositol 3-phosphate 5-kinase; assay: Inhibition of wild type partial length human PIKFYVE (F1512 to C2098 residues) expressed in mammalian expression system at 1 uM by KinomeScan analysis
Procedure, shortened: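 KINOMEscan (ScanMAX) binding panel of >400 kinases, compound tested at 1 μM; reported as percent inhibition/score.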

[35] = biological target: T5, 1-phosphatidylinositol 3-phosphate 5-kinase; assay: Inhibition of PIKFYVE in human MDA-MB-231 cells assessed as vacuole formation upto 4 uM measured after 3 days by bright field microscopy; assay type: cell-based; settings: time 3.0 day
Procedure, shortened: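 MDA-MB-231 cells (DMEM, 10% FBS) seeded, next day treated with inhibitor or DMSO; after 3 days imaged by bright-field microscopy at 20× for vacuoles.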

[36] = Antiproliferative activity against JNK knock-out human HAP1 cells transfected with sgJNK#1 assessed as inhibition of cell growth incubated for 3 days by CellTiter-Glo luminescent assay; assay type: functional, cell-based; settings: HAP1, 72 h
[37] = biological target: T1, Mitogen-activated protein kinase 8; assay: Inhibition of His-tagged human recombinant JNK1 expressed in insect cells incubated for 1 hr in presence of ATP by Z'-Lyte assay relative to control; settings: Insect cell

T5 sequence (Q9Y2I7 whole entry): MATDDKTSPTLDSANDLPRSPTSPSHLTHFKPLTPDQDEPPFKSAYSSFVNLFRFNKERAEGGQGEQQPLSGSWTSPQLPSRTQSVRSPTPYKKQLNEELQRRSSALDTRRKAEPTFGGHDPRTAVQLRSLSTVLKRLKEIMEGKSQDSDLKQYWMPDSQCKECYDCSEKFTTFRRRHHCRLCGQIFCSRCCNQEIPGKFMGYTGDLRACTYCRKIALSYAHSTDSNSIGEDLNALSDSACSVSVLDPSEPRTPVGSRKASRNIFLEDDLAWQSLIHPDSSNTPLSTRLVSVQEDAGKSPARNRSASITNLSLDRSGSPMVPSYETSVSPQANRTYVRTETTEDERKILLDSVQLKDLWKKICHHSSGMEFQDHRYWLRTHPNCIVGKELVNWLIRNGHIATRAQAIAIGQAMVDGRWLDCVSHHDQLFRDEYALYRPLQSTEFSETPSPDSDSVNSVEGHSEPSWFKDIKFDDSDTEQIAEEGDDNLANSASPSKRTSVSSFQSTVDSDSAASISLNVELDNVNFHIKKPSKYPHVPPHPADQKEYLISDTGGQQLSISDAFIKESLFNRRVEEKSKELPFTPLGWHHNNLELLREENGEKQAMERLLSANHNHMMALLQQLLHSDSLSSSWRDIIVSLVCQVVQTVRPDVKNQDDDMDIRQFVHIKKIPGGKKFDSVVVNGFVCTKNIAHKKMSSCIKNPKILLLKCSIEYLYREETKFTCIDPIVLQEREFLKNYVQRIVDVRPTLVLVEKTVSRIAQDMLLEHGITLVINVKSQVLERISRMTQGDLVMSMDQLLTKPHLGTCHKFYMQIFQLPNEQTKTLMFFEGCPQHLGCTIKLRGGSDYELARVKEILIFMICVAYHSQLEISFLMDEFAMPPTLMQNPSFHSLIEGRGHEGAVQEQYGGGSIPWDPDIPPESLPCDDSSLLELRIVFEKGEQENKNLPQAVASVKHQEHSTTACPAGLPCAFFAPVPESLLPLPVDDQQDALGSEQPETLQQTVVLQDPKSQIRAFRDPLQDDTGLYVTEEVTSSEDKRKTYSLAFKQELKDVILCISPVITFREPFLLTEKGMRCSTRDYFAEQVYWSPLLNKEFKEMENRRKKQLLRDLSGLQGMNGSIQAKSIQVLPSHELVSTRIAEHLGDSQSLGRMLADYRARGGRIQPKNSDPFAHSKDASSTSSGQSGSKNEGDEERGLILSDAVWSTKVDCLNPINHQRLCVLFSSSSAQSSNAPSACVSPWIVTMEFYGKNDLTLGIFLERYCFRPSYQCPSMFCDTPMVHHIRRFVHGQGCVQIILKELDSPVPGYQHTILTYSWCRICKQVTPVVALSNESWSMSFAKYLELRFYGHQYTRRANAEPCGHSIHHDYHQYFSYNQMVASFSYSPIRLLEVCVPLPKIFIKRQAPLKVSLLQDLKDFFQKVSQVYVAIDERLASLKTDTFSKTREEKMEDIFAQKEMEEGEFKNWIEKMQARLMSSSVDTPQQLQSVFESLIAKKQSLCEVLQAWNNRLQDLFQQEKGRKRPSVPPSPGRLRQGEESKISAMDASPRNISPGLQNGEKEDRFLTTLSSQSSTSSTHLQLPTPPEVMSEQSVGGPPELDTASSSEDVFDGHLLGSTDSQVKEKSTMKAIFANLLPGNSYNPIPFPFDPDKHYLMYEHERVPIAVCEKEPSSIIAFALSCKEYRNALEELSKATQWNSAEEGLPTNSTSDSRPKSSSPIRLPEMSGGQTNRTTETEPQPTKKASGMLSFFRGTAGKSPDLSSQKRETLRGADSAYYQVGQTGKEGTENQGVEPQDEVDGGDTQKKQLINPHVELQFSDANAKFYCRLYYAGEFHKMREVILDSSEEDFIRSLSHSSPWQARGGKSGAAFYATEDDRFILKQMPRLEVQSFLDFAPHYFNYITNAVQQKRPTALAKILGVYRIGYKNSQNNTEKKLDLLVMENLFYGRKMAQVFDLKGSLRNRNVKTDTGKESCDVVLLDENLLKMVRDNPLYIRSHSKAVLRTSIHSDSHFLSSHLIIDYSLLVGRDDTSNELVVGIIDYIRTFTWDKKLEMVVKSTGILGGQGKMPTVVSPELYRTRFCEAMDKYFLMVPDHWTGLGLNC
T1 sequence (P45983 whole entry, the tested form may be a part): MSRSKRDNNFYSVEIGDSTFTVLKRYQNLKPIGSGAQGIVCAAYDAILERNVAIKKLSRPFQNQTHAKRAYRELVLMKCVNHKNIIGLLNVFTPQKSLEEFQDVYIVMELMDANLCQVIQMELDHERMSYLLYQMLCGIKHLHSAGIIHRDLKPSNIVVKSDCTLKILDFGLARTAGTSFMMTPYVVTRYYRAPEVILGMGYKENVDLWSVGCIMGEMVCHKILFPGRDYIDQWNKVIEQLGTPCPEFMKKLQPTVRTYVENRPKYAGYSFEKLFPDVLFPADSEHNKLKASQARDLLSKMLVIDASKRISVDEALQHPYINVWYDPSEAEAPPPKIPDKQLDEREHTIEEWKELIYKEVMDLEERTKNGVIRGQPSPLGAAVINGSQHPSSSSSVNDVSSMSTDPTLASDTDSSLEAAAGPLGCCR
T4 sequence (Q16539 whole entry, the tested form may be a part): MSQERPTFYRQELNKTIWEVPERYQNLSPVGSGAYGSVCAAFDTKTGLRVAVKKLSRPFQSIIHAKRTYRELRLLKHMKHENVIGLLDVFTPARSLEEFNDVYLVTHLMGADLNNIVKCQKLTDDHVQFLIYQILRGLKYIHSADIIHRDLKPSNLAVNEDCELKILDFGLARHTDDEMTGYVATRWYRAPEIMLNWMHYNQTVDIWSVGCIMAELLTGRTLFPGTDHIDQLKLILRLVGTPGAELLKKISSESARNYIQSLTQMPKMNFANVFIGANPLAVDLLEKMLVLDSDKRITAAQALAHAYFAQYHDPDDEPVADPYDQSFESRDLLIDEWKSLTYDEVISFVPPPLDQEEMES
Mitogen-activated protein kinase 10 (Homo sapiens), sequence (P53779 whole entry): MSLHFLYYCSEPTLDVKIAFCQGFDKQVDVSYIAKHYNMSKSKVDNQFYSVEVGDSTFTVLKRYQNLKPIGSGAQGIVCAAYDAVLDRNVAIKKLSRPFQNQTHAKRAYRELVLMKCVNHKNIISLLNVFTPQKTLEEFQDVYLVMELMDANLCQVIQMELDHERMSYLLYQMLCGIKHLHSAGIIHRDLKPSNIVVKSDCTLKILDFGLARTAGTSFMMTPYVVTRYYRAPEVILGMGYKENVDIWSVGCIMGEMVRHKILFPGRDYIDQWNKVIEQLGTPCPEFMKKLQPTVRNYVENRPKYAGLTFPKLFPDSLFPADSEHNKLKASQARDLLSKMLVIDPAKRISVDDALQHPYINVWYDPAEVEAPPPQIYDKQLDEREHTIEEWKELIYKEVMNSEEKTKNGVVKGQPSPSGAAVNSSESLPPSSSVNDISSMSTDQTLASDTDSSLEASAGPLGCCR
Epidermal growth factor receptor (Homo sapiens), sequence (P00533 whole entry): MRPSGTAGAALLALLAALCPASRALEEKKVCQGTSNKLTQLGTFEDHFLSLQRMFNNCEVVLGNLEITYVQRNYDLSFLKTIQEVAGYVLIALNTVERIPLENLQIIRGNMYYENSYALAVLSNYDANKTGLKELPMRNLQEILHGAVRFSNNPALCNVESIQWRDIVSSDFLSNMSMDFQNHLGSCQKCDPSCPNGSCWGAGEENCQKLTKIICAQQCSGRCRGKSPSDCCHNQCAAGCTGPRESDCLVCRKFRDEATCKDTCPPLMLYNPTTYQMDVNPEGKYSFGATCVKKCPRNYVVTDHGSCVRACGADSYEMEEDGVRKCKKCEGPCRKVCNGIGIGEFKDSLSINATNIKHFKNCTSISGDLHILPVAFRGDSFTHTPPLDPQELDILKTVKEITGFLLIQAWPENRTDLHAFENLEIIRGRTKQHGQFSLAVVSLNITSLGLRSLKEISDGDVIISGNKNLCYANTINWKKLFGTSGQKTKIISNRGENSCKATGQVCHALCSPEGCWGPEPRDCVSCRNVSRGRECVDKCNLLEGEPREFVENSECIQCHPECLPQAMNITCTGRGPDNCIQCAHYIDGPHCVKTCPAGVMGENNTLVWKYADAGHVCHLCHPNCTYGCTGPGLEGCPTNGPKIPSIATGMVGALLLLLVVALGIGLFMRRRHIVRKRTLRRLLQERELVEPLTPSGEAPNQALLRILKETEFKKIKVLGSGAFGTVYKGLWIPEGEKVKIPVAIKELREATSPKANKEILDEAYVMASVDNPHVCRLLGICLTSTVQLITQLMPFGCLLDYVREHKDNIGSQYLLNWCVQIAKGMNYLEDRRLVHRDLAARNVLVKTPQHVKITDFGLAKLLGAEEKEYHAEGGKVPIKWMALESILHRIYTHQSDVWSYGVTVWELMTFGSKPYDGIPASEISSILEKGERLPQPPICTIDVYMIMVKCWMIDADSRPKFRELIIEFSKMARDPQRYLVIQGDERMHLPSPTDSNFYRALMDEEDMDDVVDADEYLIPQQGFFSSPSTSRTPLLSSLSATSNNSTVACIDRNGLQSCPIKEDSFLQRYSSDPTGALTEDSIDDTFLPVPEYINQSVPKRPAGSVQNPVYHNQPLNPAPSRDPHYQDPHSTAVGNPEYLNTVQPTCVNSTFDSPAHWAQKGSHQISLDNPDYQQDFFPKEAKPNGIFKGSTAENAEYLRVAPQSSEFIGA

pIC50 [1]: 6.14
inhibition [2]: Active
pIC50 [3]: 8.08
inhibition [4]: Active
inhibition [5]: Active
inhibition [6]: Active
inhibition [7]: Active
inhibition [8]: Active
SMILES: CN(C)C/C=C/C(=O)Nc1ccc(C(=O)Nc2cccc(Nc3nccc(-c4c(-c5ccccc5)nn5ccccc45)n3)c2)cc1

inhibition [9]: Active
inhibition [10]: Active
t1/2 [12]: 46 min
t1/2 [13]: 16 min
pIC50 [15]: 7.82
inhibition [19]: Active
inhibition [22]: inactive
inhibition [23]: Active
t1/2 [27]: 11 min
Imax [28]: 68%
Activity [29]: Active
Activity [30]: Active
Imax [32]: 98%
inhibition [34]: 44%
inhibition [35]: inactive
Imax [37]: 85%
SMILES: C[C@H]1CN(C(=O)c2ccc(NC(=O)/C=C/CN(C)C)cc2)C[C@H]1Nc1nccc(-c2c(-c3ccccc3)nn3ccccc23)n1
pIC50 [11]: 6.07
Activity [14]: Active
pIC50 [16]: 6.28
pIC50 [17]: 6.92
pIC50 [18]: 7.02
Activity [20]: Active
Activity [21]: Active
Activity [24]: Active
Activity [25]: Active
Activity [26]: Active
GR50 [31]: 200 nM
pIC50 [33]: 6.01
pIC50 [36]: 5.96
